Compound activity from PubChem.
SMARCA2 activ: SMARCA2 function activation, primary screen; MG213 cells, MMTV-luciferase reporter, dexamethasone, overnight; activation, % at 9.1 µM; 1% of 370,000 active; AID 652017; in the data active = activation above about 7.8%;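 also: 0% = vehicle wells and 100% = reference activator wells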
F508del corr: correctors of CFTR F508del function in bronchial epithelial cells | CFBE cells, YFP halide quenching; stimulated with forskolin plus potentiator P3; % fluorescence drop versus neutral controls | activity (quench increase), % at 7.58 µM | 0.36% of 350,000 active | AID 720511;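 active = mean added fluorescence quench of at least 8% versus neutral control, with both replicates also reaching 8%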;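 also: cells transiently co-express mutant CFTR-F508del with the halide-sensitive YFP; corrector assay measuring rescue of mutant channel to the surface after 24 h compound exposure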
MC4R antag cAMP: human MC4R antagonism in cAMP assay | P32245 | MC4R-expressing cells, MTII-stimulated cAMP, LANCE TR-FRET | inhibition, % at 6.5 µM | 0.48% of 360,000 active | AID 540295;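 active = inhibition above its plate's cutoff, the mean of tested wells on that plate plus 3 SD, cut at about 29% in these data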;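 also: 0% = Melanotan II alone and 100% = Melanotan II plus saturating MCL0020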
Target sequence (P32245 whole entry, looked up): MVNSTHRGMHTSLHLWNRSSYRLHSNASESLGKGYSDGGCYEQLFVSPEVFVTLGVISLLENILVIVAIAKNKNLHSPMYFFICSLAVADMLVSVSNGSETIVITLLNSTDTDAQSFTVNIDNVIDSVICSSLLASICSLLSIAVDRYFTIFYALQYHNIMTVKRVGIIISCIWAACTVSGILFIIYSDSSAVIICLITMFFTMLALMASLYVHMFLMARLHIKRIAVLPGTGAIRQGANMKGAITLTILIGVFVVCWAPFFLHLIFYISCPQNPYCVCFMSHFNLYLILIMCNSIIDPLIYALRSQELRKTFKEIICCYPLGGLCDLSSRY
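Assay system: U2OS-MC4R stable cell line; Also added: Melanotan II; Technique: Eu-cAMP/anti-cAMP TR-FRET, emission 671 nm; Times: 30-min compound, 1-h challenge, 1-h detection, room temperature.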
MC4R ag barr: human MC4R agonism via beta-arrestin. P32245. U2OS MC4R beta-arrestin complementation, luminescence; percent of melanotan II response, DMSO zero. activation, % at 8.9 µM. 0.98% of 360,000 active. AID 540308;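 active = activation above a per-plate cutoff, the mean activation of sample wells on that plate plus 3 SD, cut at about 8% in these data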
cAMP nonselect: counter-screen for MC4R antagonists: nonselective cAMP signaling inhibitors; shares compounds with MC4R antag cAMP; parental U2OS, forskolin cAMP, LANCE TR-FRET; inhibition, % at 6.5 µM; 26% of 1,600 active; AID 602193;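 active = mean inhibition over triplicates above the low-control well mean plus 3 SD, set per campaign, cut at about 13% in these data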;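 also: signal is single emission at 671 nm which falls as cellular cAMP rises; 0% = forskolin-stimulated wells and 100% = buffer without forskolin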
MC4R antag conf: human MC4R cAMP antagonism confirmation; shares compounds with MC4R antag cAMP; MC4R-expressing cells, MTII-stimulated cAMP, TR-FRET; inhibition, % at 6.5 µM; 27% of 1,600 active; in the data active = inhibition above about 29%;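 also: 0% = agonist stimulated wells alone and 100% = agonist stimulated wells plus saturating reference antagonist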
MC4R barr conf: human MC4R beta-arrestin agonism confirmation; shares compounds with MC4R ag barr; 31% of 2,400 active; activation, % at 8.9 µM; AID 602192; U2OS MC4R beta-arrestin recruitment, luminescence; scaled DMSO 0%, Melanotan II 100%;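 active = mean activation across replicates above the hit cutoff set in the earlier primary screen, cut at about 8% in these data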
MOR DOR agonist: counter-screen for MC4R agonists: agonists of mu-delta opioid heterodimer; shares compounds with MC4R ag barr; U2OS PathHunter beta-arrestin, beta-gal luminescence; percent of deltorphin B response, DMSO zero; activation, % at 9.2 µM; 5.8% of 2,400 active; AID 602194;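 active = mean activation across replicates exceeds the hit threshold derived in the earlier primary screen, cut at about 18% in these data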;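 also: 100% = deltorphin B at 0.9 µM final and 0% = DMSO alone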
SMARCA2 conf: SMARCA2 activation, confirmation screen; shares compounds with SMARCA2 activ; MG213 cells, MMTV-luciferase with dexamethasone, luminescence, overnight; MG213 cells expressing E1A, Rb sequestered; DMSO wells 0%, reference activator 100%; activation, % at 9.1 µM; 30% of 3,500 active; AID 652260;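 active = activation above its plate's cutoff, the mean activation of tested wells plus 3 SD, cut at about 7.9% in these data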
VP16 Luc act: counter-screen for SMARCA2 activators: GAL4-VP16 luciferase reporter activation. shares compounds with SMARCA2 activ. HEK293 GAL4-VP16 pG5luc reporter, luciferase luminescence; scaled: DMSO wells 0%, SAHA wells 100%. activation, % at 9.1 µM. 41% of 3,500 active. AID 686939;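 active = activation above the solvent-only control well mean plus 3 SD, averaged across control plates, cut at about 5.2% in these data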
The depositor's hits bear a star; nt = no result given. Shown are actives, neighbours in structure and some others; about 2.1% of the full set was active somewhere.

SMILES	SMARCA2 activ	F508del corr	MC4R antag cAMP	MC4R ag barr	cAMP nonselect	MC4R antag conf	others
CCOC(=O)c1c(-n2c(C)cc(C=C3C(=O)NC(=O)NC3=O)c2C)sc2c1CCCC2	-3	nt	30*	1	2	-10
CC12CCC3C(CC=C4CC(O)CCC43C)C1C/C(=C\c1cccc(F)c1)C2=O (stereo not drawn)	-5	nt	5	14*	nt	nt	MC4R barr conf=7;MOR DOR agonist=6
COc1cccc(C(=O)C2CCCN(Cc3cccc4c3OCO4)C2)c1 (stereo not drawn)	-3	1	29*	-2	4	11
COC(=O)[C@@H]1[C@@H](CO)[C@@H]2Cn3c(ccc(-c4cccc(F)c4)c3=O)[C@H]1N2Cc1ccccc1	nt	2	nt	nt	nt	nt
O=C(C1CC1)N1C[C@@H]2N[C@H](C1)[C@@H]2c1ccc(-c2ccncc2)cc1	nt	-4	nt	nt	nt	nt
COC(=O)[C@H]1[C@H](CO)[C@H]2Cn3c(ccc(C4=CCCCC4)c3=O)[C@@H]1N2CC1CCCC1	nt	-2	nt	nt	nt	nt
CCCCOC(=O)COc1cc(C)cc2oc(=O)c3c(c12)CCC3	-1	nt	4	-2	nt	nt
Cc1cccc(S(=O)(=O)N2[C@@H]3c4ccc(-c5cccc(F)c5)c(=O)n4C[C@H]2[C@H](CO)[C@H]3C(=O)O)c1	nt	0	nt	nt	nt	nt
Cc1ccc(S(=O)(=O)CC(=O)c2cc(C)c(OC(=O)N(C)C)c(C)c2)cc1	-3	4	14	-2	nt	nt
Cc1ccc(N2C(=O)NC(=O)/C(=C/c3ccoc3)C2=O)cc1	-5	4	33*	-2	3	-2
C=C1C(=O)OC2CC3(C)OC3CCC(C)=CC(OC(C)=O)C12 (stereo not drawn)	7	-1	1	-1	nt	nt
COc1ccc2oc3c(c2c1)NC(=O)CN=C3c1ccccc1	-2	2	31*	1	4	-8
CCn1c(O)c(/C=N/NC(=O)c2ccccc2)c(=O)n(CC)c1=S	8.1*	0	9	2	nt	nt	SMARCA2 conf=5;VP16 Luc act=2
Cc1cc(C(=O)CS(=O)(=O)c2ccccc2)cc(C)c1OC(=O)N(C)C	13*	1	7	-3	nt	nt	SMARCA2 conf=7;VP16 Luc act=8.8*
COC(=O)[C@H]1[C@H](CO)[C@H]2Cn3c(ccc(C4=CCCCC4)c3=O)[C@@H]1N2C(=O)CC1CC1	nt	-1	nt	nt	nt	nt
C=CCOC(=O)COc1cc(C)cc2oc(=O)c3c(c12)CCC3	1	nt	3	11*	nt	nt	MC4R barr conf=9.0*;MOR DOR agonist=5
C=C1C(=O)OC2CC3(C)OC3C3OC3C3=CC(OC3=O)C12 (stereo not drawn)	-7	-8	43*	-2	19*	33*
Nc1ccccc1C(=O)OCC(=O)N1CCc2ccccc21	8.7*	nt	-1	-2	nt	nt	SMARCA2 conf=7;VP16 Luc act=7.5*
O=C1CN=C(c2ccc(Cl)cc2)c2oc3ccccc3c2N1	-2	2	-7	11*	nt	nt	MC4R barr conf=2;MOR DOR agonist=9
Cc1nc2ccccc2c(=O)n1-c1nccs1	-2	3	nt	nt	nt	nt
COC(=O)[C@@H]1[C@@H](CO)[C@@H]2Cn3c(ccc(-c4cccnc4)c3=O)[C@H]1N2CCc1ccccc1	nt	-2	nt	nt	nt	nt
Cc1cc2oc(=O)cc(-c3cc4ccccc4o3)c2cc1OC(=O)N(C)C	-3	3	-7	17*	nt	nt	MC4R barr conf=0;MOR DOR agonist=3
O=C(Cc1ccccc1)N1C[C@@H]2[C@H](c3ccccc31)[C@H](CO)N2Cc1ccccc1	nt	-1	nt	nt	nt	nt
CN1CCN(C(=O)CN=[N+]=[N-])CC1	nt	2	nt	nt	nt	nt
C[C@]12CC[C@@H](O)CC1=CCC1C2CC[C@]2(C)C(=O)[C@H](F)CC12 (stereo partly drawn)	0	-1	-1	0	nt	nt
SMILES	SMARCA2 activ	F508del corr	MC4R antag cAMP	MC4R ag barr	cAMP nonselect	MC4R antag conf	others
O=C1NC(=O)C(=Cc2ccc(SC3CCCCC3)o2)C(=O)N1	2	nt	38*	0	11	26
O=c1c2ccccc2nc(/C=C/c2ccc([N+](=O)[O-])o2)n1-c1ccc(O)cc1	9.5*	-6	-21	0	nt	nt	SMARCA2 conf=-14;VP16 Luc act=1
C=CCn1c(O)c(C(CC)=Nc2cccc(C(=O)O)c2)c(=O)[nH]c1=O	-1	2	31*	2	1	6
O=C(O)Cc1cnc[nH]1	-1	-1	3	0	nt	nt
N#CC1c2ccccc2-n2nncc2CN1Cc1cc(Cl)cc(Cl)c1 (stereo not drawn)	-14	-3	20	-1	nt	nt
CC/C(=N\Nc1ccccc1)c1c(O)n(-c2ccc(OC)cc2)c(=O)[nH]c1=O	0	-1	33*	4	0	-6
O=C(NC[C@H]1CC[C@@H]2NC[C@@H]2O1)C1CCCC1	nt	-3	nt	nt	nt	nt
COc1ccc(CN2Cc3cnnn3-c3ccccc3C2C#N)cc1 (stereo not drawn)	-4	2	32*	0	5	27
C[C@H](CO)N1C[C@H](C)[C@H](CN(C)C(=O)Oc2cccc3ccccc23)OCc2cn(nn2)CCCC1=O	nt	-2	nt	nt	nt	nt
CC(=O)[C@H]1CCC2C3CC[C@H]4C[C@@H](O)CC[C@]4(C)C3CC[C@@]21C (stereo partly drawn)	0	-1	-2	0	nt	nt
O=c1[nH]cnc2nc(-c3ccc(N(CCCl)CCCl)cc3)[nH]c12	6	3	14	9.8*	nt	nt	MC4R barr conf=13*;MOR DOR agonist=19*
CC1=C(O)C(=O)C=C2C1=CC=C1C2(C)CCC2(C)C3CC(C)(C(=O)O)CCC3(C)CCC12C (stereo not drawn)	-9	-3	32*	-2	-5	17
CN1C(=O)C(c2ccccc2)C(=O)N(C)C1=O	-4	-1	30*	2	-1	12
CCOc1cc2[nH]c(=S)n(CCCC(=O)N3CCC4(CC3)OCCO4)c(=O)c2cc1OCC	-1	nt	29*	-2	2	8
COC(=O)[C@H]1[C@H](CO)[C@H]2Cn3c(ccc(-c4cncnc4)c3=O)[C@@H]1N2S(=O)(=O)c1ccccc1C	nt	1	nt	nt	nt	nt
